Our source for the Activity values is ChEMBL document CHEMBL4622983, “Structure-Activity Relationship Studies of α-Ketoamides as Inhibitors of the Phospholipase A and Acyltransferase Enzyme Family” (J Med Chem, 2020).

This assay addresses Monoacylglycerol lipase ABHD6 (Mus musculus) (UniProt Q8R2Y0). As to the kind of experiment: Inhibition of mouse brain membrane ABHD6 assessed as enzyme remaining activity at 10 uM preincubated for 30 mins followed by MB064 or FP-TAMRA addition and measured after 15 mins by SDS-PAGE based ABPP analysis relative to control. The format is cell membranes. An outline of the steps:
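Mouse brain membrane proteome (2 μg/μL) preincubated with 10 μM inhibitor for 30 min at rt. Then MB064 250 nM or FP-TAMRA 500 nM for 15 min at rt. Resolved on 10% SDS-PAGE, fluorescence normalized to Coomassie. Reported as % remaining activity ± SD, n = 3.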

Monoacylglycerol lipase ABHD6 (Mus musculus), sequence (Q8R2Y0 whole entry): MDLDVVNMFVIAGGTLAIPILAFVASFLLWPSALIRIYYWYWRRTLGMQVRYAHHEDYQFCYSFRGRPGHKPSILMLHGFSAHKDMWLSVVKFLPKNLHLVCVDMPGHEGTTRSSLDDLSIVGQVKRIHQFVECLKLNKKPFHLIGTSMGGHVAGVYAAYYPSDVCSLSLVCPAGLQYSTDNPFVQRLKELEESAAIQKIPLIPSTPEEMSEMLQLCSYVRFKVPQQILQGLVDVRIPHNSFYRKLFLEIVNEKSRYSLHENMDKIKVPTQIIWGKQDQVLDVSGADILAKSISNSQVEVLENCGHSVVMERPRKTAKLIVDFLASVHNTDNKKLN

As to `O=C(CCCc1ccccc1)C(=O)NCCc1ccc(Oc2ccccc2)cc1`, the Activity was 92%.
